Assay outcomes from PubChem BioAssay.
RAD52 anneal inh = blocks human RAD52 DNA annealing; recombinant RAD52 DNA annealing, FRET fluorescence; P43351; 360,000 tested, 0.46% active; inhibition, % at 18.7 µM;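 active = every replicate showing at least 50% inhibition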
N-glyco inh = blocks N-linked glycosylation in D54 reporter cells; D54 ERlucT glycosylation luciferase reporter, 24 h; percent of 100 nM tunicamycin response; reporter increase, % at 12.5 µM; 360,000 tested, 0.23% active;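 active = mean luciferase reporter signal, scaled so untreated is 0 and the glycosylation-blocking control 100, at or above a set limit in every replicate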;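 also: luciferase carries N-glycosylation sites so blocking glycosylation raises the light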
NSD2 HMT inh = NSD2 (human) methyltransferase inhibition; NSD2 peptide methylation, AlphaScreen, 120 min; O96028; inhibition, % at 12.5 µM; 310,000 tested, 0.54% active; in the data active = inhibition above about 50%
FN deposit inh = fibronectin deposition inhibition; AID 743247; AH1F fibroblasts, Alexa488-fibronectin deposition fluorescence, overnight; inhibition, % at 12.6 µM; 350,000 tested, 0.086% active;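 active = mean inhibition across replicates of 30% or more, regardless of how many single replicates reach that level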
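Assay system: AH1F fibroblasts / Quantity: 10000 cells per well / Medium: DMEM plus 2% serum, read in PBS / Reagent: labelled fibronectin 24 nM / Dosing: single dose, pinned / Times: 1 h cell attachment, overnight exposure to compound and label / Signal: fluorescence, ex 485 nm, em 525 nm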
MLL AF4-AF9 inh = blocks AF4 peptide binding to human AF9 | AlphaScreen, biotin-AF4 peptide binding to FLAG-AF9 | inhibition, % at 10 µM | 350,000 tested, 0.47% active;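 active = every replicate reaching a set inhibition limit, whatever the replicate mean, cut at about 25% in these data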
Target sequence (P42568 whole entry, looked up): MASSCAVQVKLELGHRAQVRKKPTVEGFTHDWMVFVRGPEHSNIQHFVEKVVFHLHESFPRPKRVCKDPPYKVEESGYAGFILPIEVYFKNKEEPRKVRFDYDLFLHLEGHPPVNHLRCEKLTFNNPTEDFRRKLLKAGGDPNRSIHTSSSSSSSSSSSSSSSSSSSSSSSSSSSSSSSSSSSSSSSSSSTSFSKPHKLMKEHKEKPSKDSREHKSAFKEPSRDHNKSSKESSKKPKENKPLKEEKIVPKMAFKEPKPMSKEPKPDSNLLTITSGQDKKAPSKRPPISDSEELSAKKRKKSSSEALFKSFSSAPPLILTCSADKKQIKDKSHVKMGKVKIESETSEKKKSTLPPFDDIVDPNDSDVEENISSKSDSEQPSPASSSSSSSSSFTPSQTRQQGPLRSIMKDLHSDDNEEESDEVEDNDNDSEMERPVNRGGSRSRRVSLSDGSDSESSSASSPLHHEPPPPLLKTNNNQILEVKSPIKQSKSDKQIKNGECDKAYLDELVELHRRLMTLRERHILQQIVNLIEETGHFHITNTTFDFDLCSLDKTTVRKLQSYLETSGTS
RAD54 inh = RAD54 (human) branch migration inhibition | RAD54 Holliday junction branch migration, FAM/BHQ fluorescence | inhibition, % at 10.4 µM | AID 602329 | 360,000 tested, 0.14% active;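 active = mean normalized replicate activity at least 40 and at least half of replicates scoring 40 or more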;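 also: inhibitors cause a drop in the FAM fluorescence signal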
Numbers stand for hits; n = inactive; u = inconclusive; x = no result given; ! = not active in a repeat. This is a sample that favours compounds with a hit; in the whole collection about 1.2% have one here.

SMILES | RAD52 anneal inh | N-glyco inh | NSD2 HMT inh | FN deposit inh | MLL AF4-AF9 inh | RAD54 inh
CCN(CC)CCNC(=O)c1ccc2c(c1NCCO)C(=O)c1ccccc1C2=O | 87.1 | n | x | n | n | 121.8
C[C@H]1CN(C)C(=O)Cc2cc(N(C)C)ccc2O[C@H]1CN(C)S(C)(=O)=O | x | x | x | n | x | x
CCCN1C[C@@H](C)[C@H](OC)CN(C)C(=O)c2ccc(NC(=O)c3cccc(F)c3)cc2OC[C@H]1C | n | x | x | n | u | n
CCN1CCN(C(c2ccc(C(F)(F)F)cc2)c2ccc3cccnc3c2O)CC1 (centres undefined) | n | n | n | n | 84.9 | n
O=Nc1c(O)c2ccccc2c2ccccc12 | n | n | x | 38 | n | n
Nc1cc2c(cc1Cl)-c1ccc(Cl)cc1C2 | n | n | n | n | n | n
C[C@@H]1CCCCO[C@@H](CN(C)C(=O)c2ccncc2)[C@@H](C)CN([C@H](C)CO)C(=O)c2cc(NS(=O)(=O)c3ccc(F)cc3)ccc2O1 | n | x | x | n | n | n
O=C(CCC(=O)c1cccs1)NCc1cccnc1 | n | n | n | 38.1 | n | n
CCCN1C[C@H](C)[C@@H](OC)CN(C)C(=O)c2ccc(NC(=O)c3cccc(F)c3)cc2OC[C@@H]1C | n | x | x | n | 39 | n
COc1ccccc1-c1ccc([C@@H]2[C@@H]3CN(S(=O)(=O)c4ccc(-c5ccccc5)cc4)C[C@H]2N3)cc1 | 88 | x | x | n | n | x
Cc1ccccc1[C@@]1(C)ON(c2ccccc2C(F)(F)F)C1=O | n | n | x | n | n | n
COc1cc2c(cc1OC)C(=O)N1[C@H]3c4cc(Cl)ccc4OC[C@@H]3[C@H](c3ccccc3)[C@]1(C)C(=O)N2 | n | 45.2 | x | n | n | n
O=C(NCCN1CCOCC1)C1CCN(c2nc3ccccc3o2)CC1 | n | n | n | x | 40.3 | n
CN(C)CCNc1c2c(nc3ccccc13)CCC2 | n | n | n | n | n | n
CCCN1C[C@@H](C)[C@@H](OC)CN(C)C(=O)c2ccc(NC(=O)CC)cc2OC[C@@H]1C | x | x | x | n | x | x
COc1ccc(NC(=O)N2CCCCN3[C@@H](CO)[C@@H](c4ccc(C#Cc5ccccc5)cc4)[C@@H]3C2)cc1 | 96.6 | x | x | x | n | n
CCOC(=O)N1CCN(CC(=O)Nc2sc(CC)cc2C(=O)c2ccc(OC)cc2)CC1 | n | n | n | n | 27 | n
CC/C(=C\c1ccc(N(C)C)cc1)c1ccncc1 | n | n | n | n | 28 | x
Cc1cccc(S(=O)(=O)N(C)C[C@H]2OCc3ccccc3-c3ccccc3C(=O)N([C@@H](C)CO)C[C@H]2C)c1 | x | x | x | n | x | x
Cc1noc(C)c1NC(=O)Nc1ccc2c(c1)C(=O)N([C@H](C)CO)C[C@H](C)[C@H](CN(C)Cc1ccc(Cl)c(Cl)c1)OCCCC[C@@H](C)O2 | n | x | x | x | n | n
CCc1nnc2n1N=C(c1ccc(OC)cc1)CS2 | x | 36.9 | n | n | x | n
c1ccc(-c2oc3ncnc(NCCCn4ccnc4)c3c2-c2ccccc2)cc1 | n | n | x | x | x | n
CC(=O)Nc1ccc(NC(=O)C(C)OC(=O)c2ccccc2Sc2ccccc2C#N)cc1 (centres undefined) | n | n | n | n | 96 | n
Cc1ccc2c(CN(C)Cc3ccccc3)cc(=O)oc2c1 | n | n | x | n | n | n
Cc1ccc2c(C)c(C(=O)N(Cc3ccc(N(C)C)cc3)C3CCS(=O)(=O)C3)oc2c1 (centres undefined) | n | n | x | n | 38 | n
SMILES | RAD52 anneal inh | N-glyco inh | NSD2 HMT inh | FN deposit inh | MLL AF4-AF9 inh | RAD54 inh
CCOC(=O)Cc1csc(NC(=O)c2ccc(Br)o2)n1 | x | n | n | n | x | x
CCOc1cccc(C(=O)NC(=S)Nc2ccc(N3CCN(CC)CC3)cc2)c1 | n | n | n | n | n | n
C[C@@H]1CN([C@@H](C)CO)C(=O)c2cc(-c3ccc(F)cc3)cnc2O[C@H]1CN(C)CC1CCCC1 | n | x | x | n | n | n
O=c1[nH]c(=O)n(C2CC(O)C(CO)O2)cc1I (centres undefined) | n | 81 | n | n | n | x
Cc1ccc(S(=O)(=O)Nc2nc3ccccc3nc2N2CCN(c3ccccc3F)CC2)cc1 | x | n | n | x | x | n
Cc1ccc(-c2ccc(C3[C@H]4CNC[C@@H]3N4S(=O)(=O)c3cccc(C)c3)cc2)cc1 (some centres undefined) | 54! | x | x | n | n | x
CCOc1ccc(Br)cc1C(=O)Nc1ccc(C(=O)NCC(C)C)cc1 | x | 115 | n | n | x | x
